Converted amounts (≈) assume the structure as drawn.
Experiments:
[1] = biological target: T1, PXR (NR1I2) (Homo sapiens, UniProt O75469); assay: Induction of human PXR at 10 uM relative to control; assay type: ADME; conditions: read-out: Activity
T1 sequence (O75469 whole entry): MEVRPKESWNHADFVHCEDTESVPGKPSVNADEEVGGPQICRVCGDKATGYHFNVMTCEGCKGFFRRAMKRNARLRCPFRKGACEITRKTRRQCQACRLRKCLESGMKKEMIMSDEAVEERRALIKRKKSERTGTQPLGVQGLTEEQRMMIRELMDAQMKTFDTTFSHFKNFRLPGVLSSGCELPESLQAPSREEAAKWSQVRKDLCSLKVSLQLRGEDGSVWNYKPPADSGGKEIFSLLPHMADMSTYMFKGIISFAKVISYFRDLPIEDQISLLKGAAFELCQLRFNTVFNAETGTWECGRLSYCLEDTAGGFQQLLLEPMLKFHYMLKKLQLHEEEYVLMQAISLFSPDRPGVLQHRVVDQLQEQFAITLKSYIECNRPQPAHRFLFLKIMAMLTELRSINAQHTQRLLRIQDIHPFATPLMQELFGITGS
Summary of the method: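 Human PXR activation as an indirect measure of CYP3A4 induction, at 10 μM, expressed as % of rifampicin control activation.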

[2] = AUC (0 to 24 hrs) in rat assessed as NOAEL at 200 mg/kg/day, po administered as repeated dose for 13 days; assay type: ADME, organism-based; parameters: route oral, time 13 day, dose 200 mg/kg/day; conditions: in vivo
[3] = Cmax in rat assessed as NOAEL at 200 mg/kg/day, po administered as repeated dose for 13 days; assay type: ADME, organism-based; parameters: route oral, time 13 day, dose 200 mg/kg/day; conditions: in vivo
[4] = Cmax in mouse assessed as NOAEL at 200 mg/kg/day, po administered as repeated dose for 13 days; assay type: ADME, organism-based; parameters: route oral, dose 200 mg/kg/day, time 13 day; conditions: in vivo
[5] = Stability in rat liver microsomes assessed as extraction ratio; assay type: ADME, Microsome; conditions: read-out: ERH
Summary of the method: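 Metabolic stability in human or rat liver microsomes, expressed as extraction ratios.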

[6] = Ex vivo receptor occupancy at OX1R in Sprague-Dawley rat brain tenia tecta using [3H]SB-674042 labelling at 30 mg/kg, po measured after 0.5 hrs by autoradiography; assay type: functional
Summary of the method: (§1)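 Ex vivo OX1R binding autoradiography in rat tenia tecta after a 30 mg/kg po dose; percent occupancy read at 0.5 and 2 h.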

[7] = Ex vivo receptor occupancy at OX1R in Sprague-Dawley rat brain tenia tecta using [3H]SB-674042 labelling at 30 mg/kg, po measured after 2 hrs by autoradiography; assay type: functional; summary of the method: as §1
[8] = Ex vivo receptor occupancy at OX1R in Sprague-Dawley rat brain tenia tecta using [3H]SB-674042 labelling at 10 mg/kg, po measured after 0.5 hrs by autoradiography; assay type: functional
Summary of the method: (§2)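 Rats received a single oral dose, and OX1R occupancy was measured by ex vivo binding autoradiography in brain tenia tecta sections at 0.5, 2 and 6 h after dosing. Occupancy is expressed as percent. Brain and plasma drug levels (ng/mL) were also sampled at the 0.5 h time point.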

[9] = Ex vivo receptor occupancy at OX1R in Sprague-Dawley rat brain tenia tecta using [3H]SB-674042 labelling at 10 mg/kg, po measured after 2 hrs by autoradiography; assay type: functional; summary of the method: as §2
[10] = Ex vivo receptor occupancy at OX1R in Sprague-Dawley rat brain tenia tecta using [3H]SB-674042 labelling at 10 mg/kg, po measured after 6 hrs by autoradiography; assay type: functional; summary of the method: as §2
[11] = Drug concentration in Sprague-Dawley rat brain at 30 mg/kg, po after 0.5 hrs by LC-MS/MS analysis; assay type: ADME, organism-based; conditions: read-out: Ct
Summary of the method: (§3)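 Brain and plasma levels (ng/mL) sampled 0.5 h after oral dosing at 10 or 30 mg/kg, alongside the ex vivo tenia tecta occupancy study.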

[12] = Drug concentration in Sprague-Dawley rat plasma at 30 mg/kg, po after 0.5 hrs by LC-MS/MS analysis; assay type: ADME, organism-based; summary of the method: as §3
[13] = Stability in dog liver microsomes assessed as extraction ratio; assay type: ADME, Canis lupus familiaris, Microsome; conditions: read-out: ERH
[14] = Stability in mouse liver microsomes assessed as extraction ratio; assay type: ADME, Microsome; conditions: read-out: ERH
[15] = Protein binding in rat plasma assessed as free fraction; assay type: ADME, cell-free
[16] = Protein binding in dog plasma assessed as free fraction; assay type: ADME, cell-free, Canis lupus familiaris
[17] = Permeability across basolateral to apical side in MDCK cells; assay type: ADME, cell-based, Canis lupus familiaris; conditions: dog
[18] = Permeability across apical to basolateral side in MDCK cells; assay type: ADME, cell-based, Canis lupus familiaris; conditions: dog
[19] = Ex vivo receptor occupancy at OX1R in po dosed rat tenia tecta after 60 mins; assay type: functional, organism-based; conditions: 1 h
[20] = Oral bioavailability in mouse at 5 mg/kg; assay type: ADME, organism-based; conditions: in vivo
[21] = Oral bioavailability in rat at 5 mg/kg; assay type: ADME, organism-based; conditions: in vivo
[22] = Clearance in rat at 1 mg/kg, iv and 5 mg/kg, po; assay type: ADME, organism-based; conditions: in vivo
[23] = Cmax in mouse at 1 mg/kg, iv and 5 mg/kg, po; assay type: ADME, organism-based; parameters: dose 5 mg/kg; conditions: in vivo
[24] = Volume of distribution at steady state in mouse at 1 mg/kg, iv and 5 mg/kg, po; assay type: ADME, organism-based; conditions: in vivo, read-out: Vdss
[25] = Volume of distribution at steady state in rat at 1 mg/kg, iv and 5 mg/kg, po; assay type: ADME, organism-based; conditions: in vivo, read-out: Vdss
[26] = Volume of distribution at steady state in dog at 0.5 mg/kg, iv and […], po; assay type: ADME, organism-based, Canis lupus familiaris; conditions: in vivo, dose 2.5 mg/kg, read-out: Vdss
[27] = Oral bioavailability in primate at 5 mg/kg; assay type: ADME, organism-based; conditions: primates, in vivo
[28] = Clearance in primate; assay type: ADME; conditions: primates
[29] = Cmax in primate; assay type: ADME; conditions: primates
[30] = Volume of distribution at steady state in primate; assay type: ADME; conditions: primates; read-out: Vdss
[31] = AUC (0 to 24 hrs) in mouse assessed as NOAEL at 200 mg/kg/day, po administered as repeated dose for 13 days; assay type: ADME, organism-based; parameters: route oral, dose 200 mg/kg/day, time 13 day; conditions: in vivo
[32] = AUC in rat assessed as NOAEL at 250 mg/kg, po administered as repeated dose for 5 days; assay type: ADME, organism-based; parameters: time 5 day, dose 250 mg/kg; conditions: in vivo
[33] = Drug concentration in Sprague-Dawley rat brain at 10 mg/kg, po after 0.5 hrs by LC-MS/MS analysis; assay type: ADME, organism-based; conditions: read-out: Ct; summary of the method: as §3
[34] = Cmax in rat assessed as NOAEL at 200 mg/kg/day, po administered as repeated dose for 6 days; assay type: ADME, organism-based; parameters: route oral, dose 200 mg/kg/day, time 6 day; conditions: in vivo
[35] = AUC (0 to 24 hrs) in rat assessed as NOAEL at 200 mg/kg/day, po administered as repeated dose for 6 days; assay type: ADME, organism-based; parameters: route oral, time 6 day, dose 200 mg/kg/day; conditions: in vivo
[36] = […] clearance in nonhuman primate; assay type: ADME; conditions: primates
[37] = Cmax in rat assessed as NOAEL at 200 mg/kg/day, po measured after immediately administered; assay type: ADME, organism-based; parameters: route oral, dose 200 mg/kg/day, time 13 day; conditions: in vivo
[38] = Cmax in mouse assessed as NOAEL at 200 mg/kg/day, po measured after immediately administered; assay type: ADME, organism-based; parameters: route oral, time 13 day, dose 200 mg/kg/day; conditions: in vivo
[39] = AUC (0 to 24 hrs) in rat assessed as NOAEL at 200 mg/kg/day, po measured after immediately administered; assay type: ADME, organism-based; parameters: route oral, time 13 day, dose 200 mg/kg/day; conditions: in vivo
[40] = AUC (0 to 24 hrs) in mouse assessed as NOAEL at 200 mg/kg/day, po measured after immediately administered; assay type: ADME, organism-based; parameters: route oral, dose 200 mg/kg/day, time 13 day; conditions: in vivo

`O=C(c1cccc(F)c1-c1ncccn1)N1[C@@H]2CC[C@H]1[C@H](Nc1cnc(C(F)(F)F)cn1)C2` gave an activity at 10 µM [1] of 29%, an AUC at 312 h [2] of 36200 ng·h/mL and a Cmax [3] of 6980 ng/mL. It also gave a Cmax [4] of 24800 ng/mL, a hepatic extraction ratio [5] of 0.31 and an Activity [6] of 100%. For the same compound, the Activity [7] was 100%, the Activity [8] was 70% and the Activity [9] was 41%. For the same compound, the Activity [10] was 17%, the concentration at 0.5 h [11] was 687 ng/mL and the concentration at 0.5 h [12] was 4960 ng/mL. The hepatic extraction ratio [13] was < 0.3, the hepatic extraction ratio [14] was 0.4 and the fraction unbound [15] was 0.23. It also gave a fraction unbound [16] of 0.21, a Papp B→A [17] of 64.4 ×10⁻⁶ cm/s and a Papp A→B [18] of 1.95 ×10⁻⁶ cm/s. It also gave an EC50 [19] of 0.085 µg/mL (≈ 0.185 µM), an ED50 ([19]; po, time 60 min) of 1.3 mg/kg and a bioavailability [20] of 58%. It also gave a bioavailability [21] of 119%, a clearance [22] of 17 mL/min/kg and a Cmax [23] of 1500 ng/mL. For the same compound, the Vd [24] was 1.1 L/kg, the Vd [25] was 1.4 L/kg and the Vd [26] was 0.6 L/kg. For the same compound, the bioavailability [27] was 22%, the clearance [28] was 14 mL/min/kg and the Cmax [29] was 349 ng/mL. The Vd [30] was 0.8 L/kg, the AUC at 312 h [31] was 84100 ng·h/mL and the AUC at 120 h [32] was 101000 ng·h/mL. The concentration at 0.5 h [33] was 188 ng/mL, the Cmax [34] was 8800 ng/mL and the AUC at 144 h [35] was 62000 ng·h/mL. The CLint scaled [36] was 13 mL/min/kg, the Cmax [37] was 30900 ng/mL and the Cmax [38] was 32900 ng/mL. For the same compound, the AUC at 312 h [39] was 386000 ng·h/mL and the AUC at 312 h [40] was 225000 ng·h/mL.

— ChEMBL document CHEMBL4725448, “Substituted Azabicyclo[2.2.1]heptanes as Selective Orexin-1 Antagonists: Discovery of JNJ-54717793” (ACS Med Chem Lett, 2020)
